Assay results pooled from the literature.
Each line is one published result; the experiments were not run side by side.
Target: Serine/threonine-protein kinase STK11 (STK11, Homo sapiens, UniProt Q15831)
Sequence (Q15831 1-433, as in one of the studies): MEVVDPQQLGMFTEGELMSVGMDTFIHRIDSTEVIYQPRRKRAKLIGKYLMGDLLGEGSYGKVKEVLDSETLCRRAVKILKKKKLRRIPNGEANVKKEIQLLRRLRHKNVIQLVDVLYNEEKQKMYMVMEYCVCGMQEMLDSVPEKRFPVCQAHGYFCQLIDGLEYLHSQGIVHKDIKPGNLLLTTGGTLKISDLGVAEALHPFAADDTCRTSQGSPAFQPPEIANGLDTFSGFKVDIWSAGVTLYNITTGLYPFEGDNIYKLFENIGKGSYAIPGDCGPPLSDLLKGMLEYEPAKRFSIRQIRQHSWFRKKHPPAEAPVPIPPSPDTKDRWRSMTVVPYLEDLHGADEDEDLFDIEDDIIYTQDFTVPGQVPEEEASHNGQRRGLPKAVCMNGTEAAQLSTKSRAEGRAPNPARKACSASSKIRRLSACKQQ

COc1cc(Nc2cnc(C#N)c(O[C@H](C)CN(C)C)n2)ncc1-c1cnn(C)c1  remaining activity (enzyme activity; inhibitor; radiometric; 10 µM): 64%
Cc1ccc(-n2nc(C(C)(C)C)cc2NC(=O)Nc2ccc(OCCN3CCOCC3)c3ccccc23)cc1  inhibition (enzyme activity; inhibitor; 10 µM): 10%
O=C1Nc2ccc(Cl)cc2C1=Cc1cc(Cl)c(O)c(Cl)c1  remaining signal (cell-free assay; 0.5 µM): 93.1%
CCS(=O)(=O)c1cc2cc(C[C@](O)(CC(C)(C)c3ccc(F)cc3C(N)=O)C(F)(F)F)[nH]c2cn1  remaining binding (cell-free assay; competition with immobilised ligand; 1 µM): 100%
CN(c1nccc(-c2cnn3ncccc23)n1)C1CC1  remaining signal (cell-free assay; 1 µM): 100%
COc1cc2ncnc(Nc3ccc(F)c(Cl)c3)c2cc1OCCCN1CCOCC1  remaining signal (cell-free assay; 0.5 µM): 106%
Cc1sc(C(=O)NC2COC2)cc1-n1cc(NC(=O)Nc2c(F)cccc2Cl)cn1  remaining activity (enzyme activity; inhibitor; 10 µM): 97.6%
CNCc1ccccc1-c1csc([C@H](C)Nc2nc(C)nc3cc(OC)c(OC)cc23)c1  remaining binding (cell-free assay; competition with immobilised ligand; 1 µM): 100%
O=C(Nc1cnn(-c2csc(C(=O)NC3COC3)c2)c1)Nc1ccccc1Cl  remaining activity (enzyme activity; inhibitor; 5 µM): 118%
Cc1ccc(C(=O)NCc2ccsc2)cc1C#Cc1cn(C(C)C)c2ncnc(N)c12  activity vs control (enzyme activity; inhibitor; 1 µM): 94%
Cn1c(=O)n(-c2ccc(C(C)(C)C#N)cc2)c2c3cc(-c4cnc5ccccc5c4)ccc3ncc21  remaining activity (enzyme activity; inhibitor; 10 µM): 105%
Nc1ncnc2occ(-c3ccc(NC(=O)Nc4cc(C(F)(F)F)ccc4F)cc3)c12  remaining signal (cell-free assay; inhibitor; 20 µM): 99%
Cc1ccc(NC(=O)c2ccc(C)c(C(F)(F)F)c2)cc1C#Cc1nn(C2CCC(O)CC2)c2ncnc(N)c12 (stereo not shown)  remaining signal (cell-free assay; 10 µM): 94%
CCC(=O)N[C@H]1CC[C@@H](C(=O)N(C)c2ccc(-c3nc4ccccc4o3)cc2)C1  remaining binding (cell-free assay; competition with immobilised ligand; 1 µM): 100%
Cc1ccc(Nc2nccc(N(C)c3ccc4c(C)n(C)nc4c3)n2)cc1S(N)(=O)=O  inhibition (enzyme activity; inhibitor; 10 µM): -2%
O=C1NC(=O)c2cc(Nc3ccc(F)cc3)c(Nc3ccc(F)cc3)cc21  remaining signal (cell-free assay; 0.5 µM): 98.2%
FC(F)(F)c1ccc2c(c1)nc(-c1cccnc1)n2C1CC1  remaining binding (cell-free assay; competition with immobilised ligand; 1 µM): 100%
CCN(CC)CCNC(=O)c1c(C)[nH]c(/C=C2\C(=O)Nc3ccc(F)cc32)c1C  inhibition (enzyme activity; inhibitor; 10 µM): 3%
Cc1c[nH]c2nccc(Oc3c(F)cc(Nc4cc(Cl)nc(N)n4)cc3F)c12  remaining binding (cell-free assay; competition with immobilised ligand; 0.1 µM): 100%
CCN(CC)c1ccc(C2=NNC(=O)CC2C)cc1[N+](=O)[O-] (stereo not shown)  remaining activity (enzyme activity; inhibitor; 10 µM): 91%
FC(F)(F)Oc1cccc(-c2cnc3ccc(-c4ccncc4)nn23)c1  activity vs control (enzyme activity; inhibitor; radiometric; 1 µM): 89%
CCCCN(CCCC)C(=O)CN1C[C@@H](c2cc(OC)c3c(c2)OCO3)[C@H](C(=O)O)[C@H]1CC(C)(C)CCC  remaining binding (cell-free assay; competition with immobilised ligand; 1 µM): 82.2%
CCCOc1ccc(OC)c(F)c1C(=O)c1ccc(C(=O)N[C@@H]2CNC[C@H]2NC(=O)c2ccc3[nH]ncc3c2)cc1  remaining activity (enzyme activity; inhibitor; 10 µM): 92%
CNC(=O)c1ccc(Nc2ncc(C(F)(F)F)c(NCc3nccnc3N(C)S(C)(=O)=O)n2)cc1  remaining binding (cell-free assay; competition with immobilised ligand; 0.1 µM): 100%
Oc1cccc(-c2nc(N3CCOCC3)c3oc4ncccc4c3n2)c1  remaining activity (enzyme activity; inhibitor; 10 µM): 62%
